Measurements published in ChEMBL document CHEMBL2331324, “Synthesis and biological evaluation of guanidino analogues of roscovitine” (Eur J Med Chem, 2013).

Assays:
[1] = target: Fibroblast growth factor receptor 1 (Homo sapiens) (UniProt P11362); assay: Inhibition of recombinant FGF-R1 (unknown origin) assessed as residual activity using [gamma-33P]ATP as substrate at 1 uM
In short: (§1)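 Recombinant kinase panel screened at 1 µM in duplicate. Reactions started with [γ-33P]ATP (800 cpm/pmol) at 5, 20 or 50 µM, chosen to sit at or below each enzyme's ATP Km. Stopped with phosphoric acid and spotted onto P81 filters. Result given as residual kinase activity.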

[2] = target: Serine/threonine-protein kinase Sgk1 (Homo sapiens) (UniProt O00141); assay: Inhibition of recombinant SGK1 (unknown origin) assessed as residual activity using [gamma-33P]ATP as substrate at 1 uM
In short: (§2)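 Kinase panel screen with each compound at 1 µM, in duplicate. Reactions were started with [γ-33P]ATP (800 cpm/pmol) at 5, 20 or 50 µM, chosen per enzyme to be at or below its ATP Km. Reactions were stopped with phosphoric acid and spotted onto P81 filters. Results are given as residual kinase activity.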

[3] = target: Ribosomal protein S6 kinase alpha-5 (Homo sapiens) (UniProt O75582); assay: Inhibition of recombinant MSK1 (unknown origin) assessed as residual activity using [gamma-33P]ATP as substrate at 1 uM
In short: (§3)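 Selectivity panel run under previously published conditions. Screened at 1 μM in duplicate. Reactions started with [γ-33P]ATP (800 cpm/pmol) at 5, 20 or 50 μM, chosen to be at or below each enzyme's ATP Km. Stopped with phosphoric acid, spotted onto P81 filters. Result expressed as residual kinase activity.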

[4] = target: Mitogen-activated protein kinase kinase kinase 9 (Homo sapiens) (UniProt P80192); assay: Inhibition of recombinant MLK1 (unknown origin) assessed as residual activity using [gamma-33P]ATP as substrate at 1 uM; in short: as §3
[5] = target: Death-associated protein kinase 1 (Homo sapiens) (UniProt P53355); assay: Inhibition of recombinant DAPK1 (unknown origin) assessed as residual activity using [gamma-33P]ATP as substrate at 1 uM; in short: as §1
[6] = target: Tyrosine-protein kinase JAK2 (Homo sapiens) (UniProt O60674); assay: Inhibition of recombinant JAK2 (unknown origin) assessed as residual activity using [gamma-33P]ATP as substrate at 1 uM; in short: as §1
[7] = target: Dual specificity tyrosine-phosphorylation-regulated kinase 3 (Homo sapiens) (UniProt O43781); assay: Inhibition of recombinant DYRK3 (unknown origin) assessed as residual activity using [gamma-33P]ATP as substrate at 1 uM; in short: as §1
Homo sapiens = species on record: Homo sapiens; assay: Inhibition of recombinant VEGFR (unknown origin) assessed as residual activity using [gamma-33P]ATP as substrate at 1 uM; in short: as §2
[8] = target: Mitogen-activated protein kinase 10 (Homo sapiens) (UniProt P53779); assay: Inhibition of recombinant JNK3 (unknown origin) assessed as residual activity using [gamma-33P]ATP as substrate at 1 uM; in short: as §3
[9] = target: Protein kinase C alpha type (Homo sapiens) (UniProt P17252); assay: Inhibition of recombinant PKCalpha (unknown origin) assessed as residual activity using [gamma-33P]ATP as substrate at 1 uM; in short: as §3
[10] = target: Mitogen-activated protein kinase 12 (Homo sapiens) (UniProt P53778); assay: Inhibition of recombinant p38 MAPKgamma (unknown origin) assessed as residual activity using [gamma-33P]ATP as substrate at 1 uM; in short: as §2
[11] = target: Ribosomal protein S6 kinase beta-1 (Homo sapiens) (UniProt P23443); assay: Inhibition of recombinant S6K1 (unknown origin) assessed as residual activity using [gamma-33P]ATP as substrate at 1 uM; in short: as §2
[12] = target: Serine/threonine-protein kinase pim-3 (Homo sapiens) (UniProt Q86V86); assay: Inhibition of recombinant PIM3 (unknown origin) assessed as residual activity using [gamma-33P]ATP as substrate at 1 uM; in short: as §3
[13] = target: Myosin light chain kinase, smooth muscle (Homo sapiens) (UniProt Q15746); assay: Inhibition of recombinant SMMLCK (unknown origin) assessed as residual activity using [gamma-33P]ATP as substrate at 1 uM; in short: as §2
[14] = target: Maternal embryonic leucine zipper kinase (Homo sapiens) (UniProt Q14680); assay: Inhibition of recombinant MELK (unknown origin) assessed as residual activity using [gamma-33P]ATP as substrate at 1 uM; in short: as §3
[15] = target: Dual specificity mitogen-activated protein kinase kinase 2 (Homo sapiens) (UniProt P36507); assay: Inhibition of recombinant MKK2 (unknown origin) assessed as residual activity using [gamma-33P]ATP as substrate at 1 uM; in short: as §3
[16] = target: Serine/threonine-protein kinase TBK1 (Homo sapiens) (UniProt Q9UHD2); assay: Inhibition of recombinant TBK1 (unknown origin) assessed as residual activity using [gamma-33P]ATP as substrate at 1 uM; in short: as §2
[17] = target: Serine/threonine-protein kinase pim-1 (Homo sapiens) (UniProt P11309); assay: Inhibition of recombinant PIM1 (unknown origin) assessed as residual activity using [gamma-33P]ATP as substrate at 1 uM; in short: as §3
[18] = target: Rho-associated protein kinase 2 (Homo sapiens) (UniProt O75116); assay: Inhibition of recombinant ROCK2 (unknown origin) assessed as residual activity using [gamma-33P]ATP as substrate at 1 uM; in short: as §3
[19] = target: Serine/threonine-protein kinase PAK 2 (Homo sapiens) (UniProt Q13177); assay: Inhibition of recombinant PAK2 (unknown origin) assessed as residual activity using [gamma-33P]ATP as substrate at 1 uM; in short: as §3
[20] = target: NUAK family SNF1-like kinase 1 (Homo sapiens) (UniProt O60285); assay: Inhibition of recombinant NUAK1 (unknown origin) assessed as residual activity using [gamma-33P]ATP as substrate at 1 uM; in short: as §3
[21] = target: Cyclin-dependent kinase 1/cyclin B1 (Homo sapiens) (UniProt P06493+P14635); assay: Ratio of roscovitine IC50 to compound IC50 for recombinant CDK1/cyclin B (unknown origin); assay type: protein-complex assay
[22] = target: Cyclin-dependent kinase 2/cyclin E1 (Homo sapiens) (UniProt P24864+P24941); assay: Ratio of roscovitine IC50 to compound IC50 for recombinant CDK2/cyclin E (unknown origin); assay type: protein-complex assay
MCF7 = assay: Ratio of roscovitine IC50 to compound IC50 for human MCF7 cells after 72 hrs by calcien AM dye based fluorescence analysis; assay type: functional

Mitogen-activated protein kinase 10 (Homo sapiens), sequence (P53779 whole entry): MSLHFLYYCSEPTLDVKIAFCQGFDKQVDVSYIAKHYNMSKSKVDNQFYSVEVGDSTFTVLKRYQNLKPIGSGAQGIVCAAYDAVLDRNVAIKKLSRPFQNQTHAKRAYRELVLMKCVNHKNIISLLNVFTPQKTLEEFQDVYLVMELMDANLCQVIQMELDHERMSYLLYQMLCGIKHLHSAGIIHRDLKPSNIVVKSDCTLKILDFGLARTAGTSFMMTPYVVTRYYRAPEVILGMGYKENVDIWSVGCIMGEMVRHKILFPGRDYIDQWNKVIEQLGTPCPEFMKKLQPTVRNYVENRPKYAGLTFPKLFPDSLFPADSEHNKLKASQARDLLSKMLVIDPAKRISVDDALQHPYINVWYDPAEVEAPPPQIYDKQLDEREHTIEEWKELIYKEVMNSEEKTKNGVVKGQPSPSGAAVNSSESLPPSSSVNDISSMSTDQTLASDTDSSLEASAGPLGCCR
Serine/threonine-protein kinase pim-1 (Homo sapiens), sequence (P11309 whole entry, looked up): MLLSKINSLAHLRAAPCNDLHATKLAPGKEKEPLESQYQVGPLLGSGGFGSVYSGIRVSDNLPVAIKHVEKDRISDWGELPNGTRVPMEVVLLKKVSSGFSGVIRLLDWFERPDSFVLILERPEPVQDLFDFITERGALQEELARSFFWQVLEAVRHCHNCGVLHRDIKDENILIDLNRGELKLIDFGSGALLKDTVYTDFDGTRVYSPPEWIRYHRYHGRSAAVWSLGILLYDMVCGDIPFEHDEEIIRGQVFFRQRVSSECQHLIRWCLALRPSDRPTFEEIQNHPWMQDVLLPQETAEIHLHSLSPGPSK
Serine/threonine-protein kinase TBK1 (Homo sapiens), sequence (Q9UHD2 whole entry): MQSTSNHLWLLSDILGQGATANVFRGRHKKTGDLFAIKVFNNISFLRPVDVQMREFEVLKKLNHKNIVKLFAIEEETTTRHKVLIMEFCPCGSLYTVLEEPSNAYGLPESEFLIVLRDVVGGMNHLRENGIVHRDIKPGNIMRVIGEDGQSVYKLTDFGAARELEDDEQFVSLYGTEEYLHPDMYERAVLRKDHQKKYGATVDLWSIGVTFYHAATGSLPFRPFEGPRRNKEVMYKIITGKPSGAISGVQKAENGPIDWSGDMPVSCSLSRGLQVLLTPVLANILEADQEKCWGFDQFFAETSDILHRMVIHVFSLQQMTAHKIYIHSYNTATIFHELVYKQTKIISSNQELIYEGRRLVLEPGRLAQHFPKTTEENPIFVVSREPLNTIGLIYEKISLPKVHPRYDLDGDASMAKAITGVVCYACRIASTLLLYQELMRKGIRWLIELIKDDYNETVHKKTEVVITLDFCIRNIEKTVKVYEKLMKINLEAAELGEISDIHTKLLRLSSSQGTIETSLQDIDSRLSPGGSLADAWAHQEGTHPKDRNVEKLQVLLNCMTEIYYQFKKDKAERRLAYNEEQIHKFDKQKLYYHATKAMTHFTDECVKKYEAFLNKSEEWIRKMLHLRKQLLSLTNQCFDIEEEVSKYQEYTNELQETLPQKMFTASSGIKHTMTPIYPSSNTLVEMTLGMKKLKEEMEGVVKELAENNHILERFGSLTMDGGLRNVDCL
Dual specificity tyrosine-phosphorylation-regulated kinase 3 (Homo sapiens), sequence (O43781 whole entry): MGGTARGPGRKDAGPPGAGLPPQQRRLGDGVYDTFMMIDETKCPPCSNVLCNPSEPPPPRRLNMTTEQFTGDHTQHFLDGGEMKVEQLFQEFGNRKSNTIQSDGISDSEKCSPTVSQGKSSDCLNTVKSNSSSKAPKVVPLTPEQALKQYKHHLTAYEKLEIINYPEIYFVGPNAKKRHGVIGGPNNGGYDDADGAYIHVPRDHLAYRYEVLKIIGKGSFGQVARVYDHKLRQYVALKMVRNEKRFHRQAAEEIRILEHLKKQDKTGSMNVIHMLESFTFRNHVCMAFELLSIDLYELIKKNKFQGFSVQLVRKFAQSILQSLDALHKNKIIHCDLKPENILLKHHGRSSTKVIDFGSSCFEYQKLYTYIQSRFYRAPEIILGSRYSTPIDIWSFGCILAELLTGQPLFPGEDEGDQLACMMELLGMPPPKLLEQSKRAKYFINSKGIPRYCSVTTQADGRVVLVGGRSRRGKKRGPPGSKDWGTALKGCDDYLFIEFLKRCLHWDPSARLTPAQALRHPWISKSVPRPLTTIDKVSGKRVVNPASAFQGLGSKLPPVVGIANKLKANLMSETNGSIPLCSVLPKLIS
Rho-associated protein kinase 2 (Homo sapiens), sequence (O75116 whole entry, looked up): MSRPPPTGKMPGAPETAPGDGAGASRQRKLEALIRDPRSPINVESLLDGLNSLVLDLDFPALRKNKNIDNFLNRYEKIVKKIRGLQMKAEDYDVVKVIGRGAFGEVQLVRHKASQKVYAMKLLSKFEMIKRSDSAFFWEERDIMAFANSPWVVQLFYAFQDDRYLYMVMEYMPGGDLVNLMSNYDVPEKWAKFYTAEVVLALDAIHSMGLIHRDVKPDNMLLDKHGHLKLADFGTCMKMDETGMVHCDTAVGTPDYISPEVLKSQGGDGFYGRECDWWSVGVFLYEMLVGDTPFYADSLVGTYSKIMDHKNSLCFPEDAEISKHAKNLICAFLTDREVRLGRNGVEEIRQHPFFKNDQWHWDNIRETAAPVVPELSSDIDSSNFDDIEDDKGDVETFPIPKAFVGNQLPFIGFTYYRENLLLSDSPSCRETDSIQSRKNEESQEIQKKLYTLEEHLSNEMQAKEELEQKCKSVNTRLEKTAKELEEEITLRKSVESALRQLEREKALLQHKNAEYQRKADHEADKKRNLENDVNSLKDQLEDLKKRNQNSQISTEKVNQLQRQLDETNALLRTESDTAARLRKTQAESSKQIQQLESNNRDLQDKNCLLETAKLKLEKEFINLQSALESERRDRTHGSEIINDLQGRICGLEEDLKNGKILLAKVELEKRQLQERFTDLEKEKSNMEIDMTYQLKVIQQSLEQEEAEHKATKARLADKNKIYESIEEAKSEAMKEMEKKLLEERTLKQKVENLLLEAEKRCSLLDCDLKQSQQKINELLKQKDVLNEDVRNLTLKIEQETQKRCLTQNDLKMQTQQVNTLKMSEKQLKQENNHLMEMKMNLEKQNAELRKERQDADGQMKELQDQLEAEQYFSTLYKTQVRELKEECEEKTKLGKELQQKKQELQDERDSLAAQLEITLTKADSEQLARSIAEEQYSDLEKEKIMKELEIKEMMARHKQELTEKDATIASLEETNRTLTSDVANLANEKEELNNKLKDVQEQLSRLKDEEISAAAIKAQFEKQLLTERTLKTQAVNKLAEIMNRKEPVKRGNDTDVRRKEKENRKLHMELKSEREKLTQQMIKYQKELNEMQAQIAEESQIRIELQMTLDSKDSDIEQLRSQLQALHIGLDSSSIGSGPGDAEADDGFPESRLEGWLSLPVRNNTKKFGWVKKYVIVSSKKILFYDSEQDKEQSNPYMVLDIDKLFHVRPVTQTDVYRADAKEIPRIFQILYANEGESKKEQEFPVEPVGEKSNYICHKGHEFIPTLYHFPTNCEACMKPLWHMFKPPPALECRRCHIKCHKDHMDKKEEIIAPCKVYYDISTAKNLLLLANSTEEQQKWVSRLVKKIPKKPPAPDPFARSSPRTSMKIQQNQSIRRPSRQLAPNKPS
Fibroblast growth factor receptor 1 (Homo sapiens), sequence (P11362 22-822 limits assumed): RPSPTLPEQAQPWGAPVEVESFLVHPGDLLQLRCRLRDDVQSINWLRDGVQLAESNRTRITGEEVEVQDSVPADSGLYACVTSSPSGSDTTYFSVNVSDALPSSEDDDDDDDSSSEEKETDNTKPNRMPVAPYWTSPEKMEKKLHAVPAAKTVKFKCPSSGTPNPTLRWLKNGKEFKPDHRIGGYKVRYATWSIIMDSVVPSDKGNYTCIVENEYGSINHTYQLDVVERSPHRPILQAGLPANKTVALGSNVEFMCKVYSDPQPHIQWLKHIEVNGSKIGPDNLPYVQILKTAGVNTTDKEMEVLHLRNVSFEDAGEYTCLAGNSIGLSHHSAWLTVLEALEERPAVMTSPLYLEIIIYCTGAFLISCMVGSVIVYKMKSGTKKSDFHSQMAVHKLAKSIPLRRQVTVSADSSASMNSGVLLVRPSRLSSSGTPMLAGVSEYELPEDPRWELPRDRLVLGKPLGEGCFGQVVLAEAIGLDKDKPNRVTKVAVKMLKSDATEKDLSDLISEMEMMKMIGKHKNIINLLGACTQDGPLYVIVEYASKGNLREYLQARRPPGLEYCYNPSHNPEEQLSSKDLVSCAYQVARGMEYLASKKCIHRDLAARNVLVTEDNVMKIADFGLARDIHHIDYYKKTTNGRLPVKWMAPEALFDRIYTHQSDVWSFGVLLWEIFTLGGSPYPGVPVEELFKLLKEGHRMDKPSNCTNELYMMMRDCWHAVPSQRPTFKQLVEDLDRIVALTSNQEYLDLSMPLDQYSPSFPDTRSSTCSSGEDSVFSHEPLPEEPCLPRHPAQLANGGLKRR
Dual specificity mitogen-activated protein kinase kinase 2 (Homo sapiens), sequence (P36507 whole entry): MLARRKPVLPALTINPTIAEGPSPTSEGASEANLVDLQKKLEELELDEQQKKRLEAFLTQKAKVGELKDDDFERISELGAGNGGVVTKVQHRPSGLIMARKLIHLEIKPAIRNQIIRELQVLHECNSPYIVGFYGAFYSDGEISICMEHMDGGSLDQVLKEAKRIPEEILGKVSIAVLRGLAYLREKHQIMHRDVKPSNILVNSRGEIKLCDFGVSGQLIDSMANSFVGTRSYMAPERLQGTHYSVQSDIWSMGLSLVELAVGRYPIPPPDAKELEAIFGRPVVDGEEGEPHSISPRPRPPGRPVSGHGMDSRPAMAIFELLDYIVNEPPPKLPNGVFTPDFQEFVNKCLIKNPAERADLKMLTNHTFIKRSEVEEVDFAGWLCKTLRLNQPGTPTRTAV

Activity [1] [%] | Activity [2] [%] | Activity [3] [%] | Activity [4] [%] | Activity [6] [%] | Activity [7] [%] | Activity (Homo sapiens) [%] | Activity [8] [%] | Activity [9] [%] | Activity [10] [%] | Activity [11] [%] | Activity [12] [%] | Activity [13] [%] | Activity [14] [%] | Activity [15] [%] | Activity [16] [%] | Activity [17] [%] | Activity [18] [%] | Activity [19] [%] | SMILES | Activity [5] [%] | further results
4 | 60 | 46 | 25 | 16 | 18 | 6 | 96 | 71 | 77 | 49 | 64 | 49 | 27 | 53 | 92 | 85 | 61 | 45 | CC[C@H](CO)Nc1nc(NC(=N)N)c2ncn(C(C)C)c2n1 | 54 | Activity [20]: 8%
5 | 51 | 38 | 31 | 16 | 11 | 4 | 80 | 68 | 71 | 36 | 44 | 32 | 19 | 39 | 90 | 71 | 65 | 38 | CC[C@@H](CO)Nc1nc(NC(=N)N)c2ncn(C(C)C)c2n1 | 36 | Ratio IC50 [21]: 2.7; Ratio IC50 [22]: 4.6; Ratio IC50 (MCF7): >10; Activity [20]: 7%
